From ChEMBL document CHEMBL1949561, “Synthesis and triplex-forming ability of oligonucleotides bearing 1-substituted 1H-1,2,3-triazole nucleobases” (Bioorg Med Chem, 2011)

Assays:
Format in all cases: nucleic-acid assay
[1] = tested on: Nucleic Acid; experiment: Binding affinity to 5'-GCTAAAAAGATAGAGAGATCG-3'/5'- CGATCTCTCTATCTTTTTAGC-3' double stranded DNA assessed as melting temperature at 1.5 uM in sodium phosphate buffer at pH 7 by UV spectrophotometric analysis
Procedure, shortened: (§1)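 UV melting of triplexes between each modified TFO and the 21-bp duplex target, in 7 mM sodium phosphate buffer (pH 7.0), 140 mM KCl and 10 mM MgCl₂. Each oligonucleotide at 1.5 µM final. Absorbance followed at 260 nm from 5 °C to 85 °C, scanned at 0.5 °C/min, to give Tm.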

[2] = tested on: Nucleic Acid; experiment: Binding affinity to5'-GCTAAAAAGACAGAGAGATCG-3'/5'- CGATCTCTCTGTCTTTTTAGC-3' double stranded DNA assessed as melting temperature at 1.5 uM in sodium phosphate buffer at pH 7 by UV spectrophotometric analysis; procedure, shortened: as §1
[3] = tested on: Nucleic Acid; experiment: Binding affinity to 5'-GCTAAAAAGAGAGAGAGATCG-3'/5'- CGATCTCTCTCTCTTTTTAGC-3' double stranded DNA assessed as melting temperature at 1.5 uM in sodium phosphate buffer at pH 7 by UV spectrophotometric analysis; procedure, shortened: as §1
[4] = tested on: Nucleic Acid; experiment: Binding affinity to 5'-GCTAAAAAGAAAGAGAGATCG-3'/5'- CGATCTCTCTTTCTTTTTAGC-3' double stranded DNA assessed as melting temperature at 1.5 uM in sodium phosphate buffer at pH 7 by UV spectrophotometric analysis; procedure, shortened: as §1

SMILES | Tm [1] [°C] | Tm [2] [°C] | Tm [3] [°C] | Tm [4] [°C]
Cc1cn([C@H]2C[C@H](OP(=O)(O)OC[C@H]3O[C@@H](n4cc(C)c(=O)[nH]c4=O)C[C@@H]3OP(=O)(O)OC[C@H]3O[C@@H](n4cc(C)c(N)nc4=O)C[C@@H]3OP(=O)(O)OC[C@H]3O[C@@H](n4cc(C)c(=O)[nH]c4=O)C[C@@H]3OP(=O)(O)OC[C@H]3O[C@@H](n4cc(C)c(N)nc4=O)C[C@@H]3OP(=O)(O)OC[C@H]3O[C@@H](n4cc(C)c(=O)[nH]c4=O)C[C@@H]3OP(=O)(O)OC[C@H]3O[C@@H](c4cn(-c5ccccc5O)nn4)C[C@@H]3OP(=O)(O)OC[C@H]3O[C@@H](n4cc(C)c(=O)[nH]c4=O)C[C@@H]3OP(=O)(O)OC[C@H]3O[C@@H](n4cc(C)c(N)nc4=O)C[C@@H]3OP(=O)(O)OC[C@H]3O[C@@H](n4cc(C)c(=O)[nH]c4=O)C[C@@H]3OP(=O)(O)OC[C@H]3O[C@@H](n4cc(C)c(=O)[nH]c4=O)C[C@@H]3OP(=O)(O)OC[C@H]3O[C@@H](n4cc(C)c(=O)[nH]c4=O)C[C@@H]3OP(=O)(O)OC[C@H]3O[C@@H](n4cc(C)c(=O)[nH]c4=O)C[C@@H]3OP(=O)(O)OC[C@H]3O[C@@H](n4cc(C)c(=O)[nH]c4=O)C[C@@H]3O)[C@@H](COP(=O)(O)O[C@H]3C[C@H](n4cc(C)c(=O)[nH]c4=O)O[C@@H]3CO)O2)c(=O)nc1N | 15 | 25 | < 10 | 17
Cc1cn([C@H]2C[C@H](OP(=O)(O)OC[C@H]3O[C@@H](n4cc(C)c(=O)[nH]c4=O)C[C@@H]3OP(=O)(O)OC[C@H]3O[C@@H](n4cc(C)c(N)nc4=O)C[C@@H]3OP(=O)(O)OC[C@H]3O[C@@H](n4cc(C)c(=O)[nH]c4=O)C[C@@H]3OP(=O)(O)OC[C@H]3O[C@@H](n4cc(C)c(N)nc4=O)C[C@@H]3OP(=O)(O)OC[C@H]3O[C@@H](n4cc(C)c(=O)[nH]c4=O)C[C@@H]3OP(=O)(O)OC[C@H]3O[C@@H](c4cn(-c5ccc(CO)cc5)nn4)C[C@@H]3OP(=O)(O)OC[C@H]3O[C@@H](n4cc(C)c(=O)[nH]c4=O)C[C@@H]3OP(=O)(O)OC[C@H]3O[C@@H](n4cc(C)c(N)nc4=O)C[C@@H]3OP(=O)(O)OC[C@H]3O[C@@H](n4cc(C)c(=O)[nH]c4=O)C[C@@H]3OP(=O)(O)OC[C@H]3O[C@@H](n4cc(C)c(=O)[nH]c4=O)C[C@@H]3OP(=O)(O)OC[C@H]3O[C@@H](n4cc(C)c(=O)[nH]c4=O)C[C@@H]3OP(=O)(O)OC[C@H]3O[C@@H](n4cc(C)c(=O)[nH]c4=O)C[C@@H]3OP(=O)(O)OC[C@H]3O[C@@H](n4cc(C)c(=O)[nH]c4=O)C[C@@H]3O)[C@@H](COP(=O)(O)O[C@H]3C[C@H](n4cc(C)c(=O)[nH]c4=O)O[C@@H]3CO)O2)c(=O)nc1N | 16 | 24 | < 10 | < 10
Cc1cn([C@H]2C[C@H](OP(=O)(O)OC[C@H]3O[C@@H](n4cc(C)c(=O)[nH]c4=O)C[C@@H]3OP(=O)(O)OC[C@H]3O[C@@H](n4cc(C)c(N)nc4=O)C[C@@H]3OP(=O)(O)OC[C@H]3O[C@@H](n4cc(C)c(=O)[nH]c4=O)C[C@@H]3OP(=O)(O)OC[C@H]3O[C@@H](n4cc(C)c(N)nc4=O)C[C@@H]3OP(=O)(O)OC[C@H]3O[C@@H](n4cc(C)c(=O)[nH]c4=O)C[C@@H]3OP(=O)(O)OC[C@H]3O[C@@H](c4cn(-c5cccc(C(=O)O)c5)nn4)C[C@@H]3OP(=O)(O)OC[C@H]3O[C@@H](n4cc(C)c(=O)[nH]c4=O)C[C@@H]3OP(=O)(O)OC[C@H]3O[C@@H](n4cc(C)c(N)nc4=O)C[C@@H]3OP(=O)(O)OC[C@H]3O[C@@H](n4cc(C)c(=O)[nH]c4=O)C[C@@H]3OP(=O)(O)OC[C@H]3O[C@@H](n4cc(C)c(=O)[nH]c4=O)C[C@@H]3OP(=O)(O)OC[C@H]3O[C@@H](n4cc(C)c(=O)[nH]c4=O)C[C@@H]3OP(=O)(O)OC[C@H]3O[C@@H](n4cc(C)c(=O)[nH]c4=O)C[C@@H]3OP(=O)(O)OC[C@H]3O[C@@H](n4cc(C)c(=O)[nH]c4=O)C[C@@H]3O)[C@@H](COP(=O)(O)O[C@H]3C[C@H](n4cc(C)c(=O)[nH]c4=O)O[C@@H]3CO)O2)c(=O)nc1N | 15 | 22 | < 10 | < 10
Cc1cn([C@H]2C[C@H](OP(=O)(O)OC[C@H]3O[C@@H](n4cc(C)c(=O)[nH]c4=O)C[C@@H]3OP(=O)(O)OC[C@H]3O[C@@H](n4cc(C)c(N)nc4=O)C[C@@H]3OP(=O)(O)OC[C@H]3O[C@@H](n4cc(C)c(=O)[nH]c4=O)C[C@@H]3OP(=O)(O)OC[C@H]3O[C@@H](n4cc(C)c(N)nc4=O)C[C@@H]3OP(=O)(O)OC[C@H]3O[C@@H](n4cc(C)c(=O)[nH]c4=O)C[C@@H]3OP(=O)(O)OC[C@H]3O[C@@H](c4cn(-c5cccc(CO)c5)nn4)C[C@@H]3OP(=O)(O)OC[C@H]3O[C@@H](n4cc(C)c(=O)[nH]c4=O)C[C@@H]3OP(=O)(O)OC[C@H]3O[C@@H](n4cc(C)c(N)nc4=O)C[C@@H]3OP(=O)(O)OC[C@H]3O[C@@H](n4cc(C)c(=O)[nH]c4=O)C[C@@H]3OP(=O)(O)OC[C@H]3O[C@@H](n4cc(C)c(=O)[nH]c4=O)C[C@@H]3OP(=O)(O)OC[C@H]3O[C@@H](n4cc(C)c(=O)[nH]c4=O)C[C@@H]3OP(=O)(O)OC[C@H]3O[C@@H](n4cc(C)c(=O)[nH]c4=O)C[C@@H]3OP(=O)(O)OC[C@H]3O[C@@H](n4cc(C)c(=O)[nH]c4=O)C[C@@H]3O)[C@@H](COP(=O)(O)O[C@H]3C[C@H](n4cc(C)c(=O)[nH]c4=O)O[C@@H]3CO)O2)c(=O)nc1N | 14 | 23 | < 10 | < 10
CCOC(=O)Cn1cc([C@H]2C[C@H](OP(=O)(O)OC[C@H]3O[C@@H](n4cc(C)c(=O)[nH]c4=O)C[C@@H]3OP(=O)(O)OC[C@H]3O[C@@H](n4cc(C)c(N)nc4=O)C[C@@H]3OP(=O)(O)OC[C@H]3O[C@@H](n4cc(C)c(=O)[nH]c4=O)C[C@@H]3OP(=O)(O)OC[C@H]3O[C@@H](n4cc(C)c(=O)[nH]c4=O)C[C@@H]3OP(=O)(O)OC[C@H]3O[C@@H](n4cc(C)c(=O)[nH]c4=O)C[C@@H]3OP(=O)(O)OC[C@H]3O[C@@H](n4cc(C)c(=O)[nH]c4=O)C[C@@H]3OP(=O)(O)OC[C@H]3O[C@@H](n4cc(C)c(=O)[nH]c4=O)C[C@@H]3O)[C@@H](COP(=O)(O)O[C@H]3C[C@H](n4cc(C)c(=O)[nH]c4=O)O[C@@H]3COP(=O)(O)O[C@H]3C[C@H](n4cc(C)c(N)nc4=O)O[C@@H]3COP(=O)(O)O[C@H]3C[C@H](n4cc(C)c(=O)[nH]c4=O)O[C@@H]3COP(=O)(O)O[C@H]3C[C@H](n4cc(C)c(N)nc4=O)O[C@@H]3COP(=O)(O)O[C@H]3C[C@H](n4cc(C)c(=O)[nH]c4=O)O[C@@H]3COP(=O)(O)O[C@H]3C[C@H](n4cc(C)c(N)nc4=O)O[C@@H]3COP(=O)(O)O[C@H]3C[C@H](n4cc(C)c(=O)[nH]c4=O)O[C@@H]3CO)O2)nn1 | 14 | 20 | 12 | < 10
Cc1cn([C@H]2C[C@H](OP(=O)(O)OC[C@H]3O[C@@H](n4cc(C)c(=O)[nH]c4=O)C[C@@H]3OP(=O)(O)OC[C@H]3O[C@@H](n4cc(C)c(N)nc4=O)C[C@@H]3OP(=O)(O)OC[C@H]3O[C@@H](n4cc(C)c(=O)[nH]c4=O)C[C@@H]3OP(=O)(O)OC[C@H]3O[C@@H](n4cc(C)c(N)nc4=O)C[C@@H]3OP(=O)(O)OC[C@H]3O[C@@H](n4cc(C)c(=O)[nH]c4=O)C[C@@H]3OP(=O)(O)OC[C@H]3O[C@@H](c4cn(-c5cccnc5O)nn4)C[C@@H]3OP(=O)(O)OC[C@H]3O[C@@H](n4cc(C)c(=O)[nH]c4=O)C[C@@H]3OP(=O)(O)OC[C@H]3O[C@@H](n4cc(C)c(N)nc4=O)C[C@@H]3OP(=O)(O)OC[C@H]3O[C@@H](n4cc(C)c(=O)[nH]c4=O)C[C@@H]3OP(=O)(O)OC[C@H]3O[C@@H](n4cc(C)c(=O)[nH]c4=O)C[C@@H]3OP(=O)(O)OC[C@H]3O[C@@H](n4cc(C)c(=O)[nH]c4=O)C[C@@H]3OP(=O)(O)OC[C@H]3O[C@@H](n4cc(C)c(=O)[nH]c4=O)C[C@@H]3OP(=O)(O)OC[C@H]3O[C@@H](n4cc(C)c(=O)[nH]c4=O)C[C@@H]3O)[C@@H](COP(=O)(O)O[C@H]3C[C@H](n4cc(C)c(=O)[nH]c4=O)O[C@@H]3CO)O2)c(=O)nc1N | 15 | 24 | 15 | 12
Cc1cn([C@H]2C[C@H](OP(=O)(O)OC[C@H]3O[C@@H](n4cc(C)c(=O)[nH]c4=O)C[C@@H]3OP(=O)(O)OC[C@H]3O[C@@H](n4cc(C)c(N)nc4=O)C[C@@H]3OP(=O)(O)OC[C@H]3O[C@@H](n4cc(C)c(=O)[nH]c4=O)C[C@@H]3OP(=O)(O)OC[C@H]3O[C@@H](n4cc(C)c(N)nc4=O)C[C@@H]3OP(=O)(O)OC[C@H]3O[C@@H](n4cc(C)c(=O)[nH]c4=O)C[C@@H]3OP(=O)(O)OC[C@H]3O[C@@H](c4cn(C5CCCCC5)nn4)C[C@@H]3OP(=O)(O)OC[C@H]3O[C@@H](n4cc(C)c(=O)[nH]c4=O)C[C@@H]3OP(=O)(O)OC[C@H]3O[C@@H](n4cc(C)c(N)nc4=O)C[C@@H]3OP(=O)(O)OC[C@H]3O[C@@H](n4cc(C)c(=O)[nH]c4=O)C[C@@H]3OP(=O)(O)OC[C@H]3O[C@@H](n4cc(C)c(=O)[nH]c4=O)C[C@@H]3OP(=O)(O)OC[C@H]3O[C@@H](n4cc(C)c(=O)[nH]c4=O)C[C@@H]3OP(=O)(O)OC[C@H]3O[C@@H](n4cc(C)c(=O)[nH]c4=O)C[C@@H]3OP(=O)(O)OC[C@H]3O[C@@H](n4cc(C)c(=O)[nH]c4=O)C[C@@H]3O)[C@@H](COP(=O)(O)O[C@H]3C[C@H](n4cc(C)c(=O)[nH]c4=O)O[C@@H]3CO)O2)c(=O)nc1N | 12 | 20 | < 10 | < 10
